Screening data (PubChem BioAssay)
PLAP activator: PLAP enzyme activators, biochemical, luminescence, HTS; Alkaline phosphatase, placental type (Homo sapiens), P05187; purified PLAP enzyme, luminescent substrate read-out; hits give high values; activation fold at 20 µM; 96,000 tested, 1.2% active; AID 696, 2007; in the data active means activation fold above about 2
E coli WT exp: growth inhibitors of wild-type E. coli, primary screen, strain BW25113, expanded library, OD600. OD600 absorbance. growth inhibition, % at 100 µM. 98,000 tested, 0.15% active;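 active means growth inhibition above about 50% at one test dose, limit read from the data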;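 further: growth measured after 20 h incubation at 37 °C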
HePTP inhibitor: inhibitors of human HePTP phosphatase, primary screen, biochemical, absorbance, leukemia target. Tyrosine-protein phosphatase non-receptor type 7 (Homo sapiens), P35236. recombinant HePTP phosphatase activity, OD absorbance. inhibition, % at 20 µM. 110,000 tested, 0.64% active; in the data active means inhibition above about 50%;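 further: plate controls were vehicle for no effect and reference inhibitor for full effect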
Target sequence (P35236 whole entry, looked up): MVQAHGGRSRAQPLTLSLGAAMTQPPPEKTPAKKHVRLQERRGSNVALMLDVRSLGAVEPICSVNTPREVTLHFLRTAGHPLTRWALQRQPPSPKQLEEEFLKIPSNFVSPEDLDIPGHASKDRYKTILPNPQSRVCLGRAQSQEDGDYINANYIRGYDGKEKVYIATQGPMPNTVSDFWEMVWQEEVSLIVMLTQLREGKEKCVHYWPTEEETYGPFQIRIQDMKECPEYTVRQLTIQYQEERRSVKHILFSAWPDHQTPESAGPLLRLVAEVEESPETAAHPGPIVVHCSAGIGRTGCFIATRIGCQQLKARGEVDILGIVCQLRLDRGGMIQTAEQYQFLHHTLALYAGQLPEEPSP
tolC growth inh: growth inhibitors of E. coli tolC mutant, primary screen, strain BW25113 ΔtolC::kan, 384-well; OD615; AID 573, 2007; growth inhibition, % at 10 µM (by protocol); 65,000 tested, 2.2% active;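 active means growth inhibition at or above a cutoff equal to the mean over every tested compound plus 3 SD, cut at about 60% in these data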;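 further: growth measured after 20 h incubation at 37 °C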
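Assay system: tolC-deleted E. coli BW25113. Medium: kanamycin-containing LB broth (50 µg/mL). Dosing: 10 µM final, single dose. Timing: bacterial growth with compound for 20 h at 37 °C. Detection: A615 absorbance measurement. Read-out basis: growth inhibition in percent.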
PostGolgi yeast: phenotypic screen on post-Golgi transport, primary screen; post-Golgi transport phenotypic cell assay; 98,000 tested, 0.9% active; inhibition, % at 10 µM;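 further: yeast cells grown in 1536-well plates; yeast grown about 18 h at 30C before absorbance read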
PostGolgi ctrl: growth inhibition of yeast control strain, primary screen, counter-screen for post-Golgi transport modulator project; efflux-deficient yeast background strain, growth absorbance A615, 16 h; inhibition, % at 10 µM; 98,000 tested, 5% active; AID 738, 2007
* hit, by the source's call; · = no result given. Only some compounds are listed: those with a hit (about 5.4% of all), similar ones and a draw of the others. Unless noted, no stated cut-off is given here; in the data, active means inhibition above about 30%; inactive means the rest.

SMILES	PLAP activator	E coli WT exp	HePTP inhibitor	tolC growth inh	PostGolgi yeast	PostGolgi ctrl
COc1ccc(N2CCN(C(c3ccccc3OC)c3nnnn3C3CCCC3)CC2)cc1 (stereo unspecified)	1.5	-9.0	6.2	9.3	2.6	2.5
CCc1c(O)nc(SCc2ccccc2)n(C(C)CC)c1=O (stereo unspecified)	0.9	8.0	5.7	70.1*	-5.7	26.2
Cc1cc(C(=O)NCc2ccco2)no1	0.9	14.0	·	·	30.3*	11.2
O=C(C1CCN(S(=O)(=O)N2CCOCC2)CC1)N1CCOCC1	0.9	-7.0	4.8	-19.9	0.0	30.7*
Cc1ccccc1N=C(NOCc1ccccc1)c1nonc1N	·	-8.0	5.8	·	10.1	36.0*
O=C1CCCc2ccccc2N1Cc1cccc(Cl)c1	0.9	9.0	·	·	15.7	26.5
CC(C)(C)NC(=O)c1nn2c(c1Br)NC(c1cccs1)CC2C(F)(F)F (stereo unspecified)	·	·	4.8	·	·	·
NS(=O)(=O)c1ccc(NC(=O)c2c(Cl)cccc2Cl)cc1	·	·	104.2*	·	·	·
COC(=O)c1ccc(NC(=O)CSc2ccccn2)cc1	0.8	5.0	·	·	24.8	9.3
O=C(CSc1nccc(=O)[nH]1)Nc1ccc(Br)c(Cl)c1	1	-9.0	7.2	54.6	4.2	20.9
COc1ccc(NC(=O)c2cc3n(n2)C(C(F)(F)F)CC(c2ccc4c(c2)OCO4)N3)cc1OC (stereo unspecified)	·	-14.0	0.9	43.0	-17.7	15.0
COC(=O)c1c(C)oc2cc(Br)c(OCc3ccccc3F)cc12	·	·	7.2	·	·	·
O=C(NCCc1ccccc1)C1CCN(c2nc3ccccc3o2)CC1	1.1	-11.0	8.9	-5.0	-0.3	5.6
CC(=O)Nc1nonc1-c1nc2ccccc2n1CCC(C)C	1.2	7.0	3.5	30.4	4.2	29.9
CCc1ccc(N2CC(C(=O)Nc3ccc(C)c(S(=O)(=O)N4CCOCC4)c3)CC2=O)cc1 (stereo unspecified)	2*	-3.0	·	·	-18.5	1.9
OCc1cn(-c2ccccc2)nc1-c1cccnc1	0.9	6.0	3.7	-1.0	6.7	2.1
CCCN(CCC)S(=O)(=O)c1ccc(C(=O)Nc2nnc(CSC)o2)cc1	1.1	6.0	8.8	98.8*	12.2	12.0
O=C(/C=C/c1ccco1)Nc1cc(Cl)ccc1C(=O)O	·	·	102.5*	·	·	·
CC(SC1=NCCS1)C(=O)Nc1nnc(-c2ccc(Cl)cc2)s1 (stereo unspecified)	1.2	1.0	·	·	9.6	0.4
N#C/C(=C\c1ccc(-c2ccccc2[N+](=O)[O-])o1)C(=O)Nc1cccc(Br)c1	·	·	7.5	·	·	·
CCOCCCNC(=O)c1c(C)c(C(=O)OCC)n(C)c1C	1.3	-4.0	-7.8	0.0	9.8	12.2
O=C(CN1CCN(c2ncc(C(F)(F)F)cc2Cl)CC1)NC(=O)NCc1ccccc1	0.9	-2.0	11.3	-5.9	20.4	-3.7
O=C(Nc1cccc(Cl)c1)c1cccc(NC(=S)Nc2ccc(F)cc2)c1	·	·	103.9*	·	·	·
COC(=O)c1cc(C(=O)Nc2cccc(Br)c2)cc([N+](=O)[O-])c1	·	·	-8.1	·	·	·
O=C(/C=C/c1ccc(F)cc1)N1CCN(c2cccc(Cl)c2)CC1	·	·	103.6*	·	·	·
SMILES	PLAP activator	E coli WT exp	HePTP inhibitor	tolC growth inh	PostGolgi yeast	PostGolgi ctrl
CCOc1ccc2ccccc2c1CNCCN1CCOCC1	0.9	-4.0	10.1	23.8	3.3	15.2
CC1(C(=O)N(CC(=O)NC2CCCC2)C2CCCC2)CC(=O)N=C2C=CC=CN21 (stereo unspecified)	1.1	6.0	3.4	-26.9	10.3	0.8
O=C(O)C1CCCCC1C(=O)Nc1ccccc1F (stereo unspecified)	0.9	1.0	-2.0	-8.8	-12.0	41.8*
CC1CC(C)CN(c2ccc(-n3cnnn3)cc2[N+](=O)[O-])C1 (stereo unspecified)	1	-7.0	·	·	5.7	17.1
CC(C)(CN1CCCCC1)NS(=O)(=O)c1ccc(Cl)cc1	0.9	5.0	5.4	-1.9	-9.5	19.4
COC(=O)[C@H](CCSC)NC(=O)Nc1ccc(C)cc1C	2.7*	1.0	0.8	-20.2	3.6	5.0
CCCCn1c(CN2CCN(c3cccc(Cl)c3)CC2)nc2c1c(=O)n(C)c(=O)n2C	2.1*	8.0	1.1	30.7	-3.6	19.2
COc1ccc(C(C)=O)cc1CSc1nc2cc(Cl)ccc2o1	0.8	-14.0	·	·	-5.8	47.3*
Cc1cccc(NC(=O)c2cc([N+](=O)[O-])ccc2Cl)c1C	·	·	-7.4	·	·	·
CCC(=O)Nc1c(C(=O)Nc2cccc(OC)c2)oc2ccccc12	1.1	-5.0	-0.5	-6.7	11.9	3.8
O=C1CCCc2ccccc2N1Cc1c(Cl)cccc1Cl	1.3	5.0	·	·	8.3	41.5*
NC(=O)CN1C(=O)/C(=C2\SC(=S)N(CCCC(=O)O)C2=O)c2ccccc21	·	·	41.2	·	·	·
O=C(Nc1ccc2oc(-c3cccc4ccccc34)nc2c1)c1ncn[nH]1	·	1.0	·	·	-1.0	1.1
O=C(CCCSc1nc2ccccc2[nH]1)N1CCN(c2ccccc2)CC1	1.7	13.0	7.9	37.0	-9.0	-0.1
O=[N+]([O-])c1ccc(N2CCN(S(=O)(=O)c3ccc(Cl)cc3)CC2)cc1NCc1cccnc1	1.2	-9.0	·	·	70.9*	10.8
N#Cc1c(SCC(N)=O)nc(-c2ccccc2)c2c1CCCC2	0.9	-7.0	5.0	8.8	-20.6	17.2
COCCN(C(=O)Nc1ccc(OC)cc1OC)C1CCN(C(C)C)CC1	1.3	5.0	4.8	-11.4	-10.9	10.0
CC1CCc2c(sc3nc(CN4CCOCC4)nc(NS(=O)(=O)c4cccc([N+](=O)[O-])c4)c23)C1 (stereo unspecified)	2.1*	-1.0	·	·	-1.6	22.6
COc1ccc(C(=O)Nc2ccc(S(=O)(=O)NC(C)=O)cc2)cc1	0.9	-4.0	6.2	-5.4	-7.8	36.0*
Cc1ccc(-n2c(-c3ccc(Br)cc3)c[n+]3c2CCc2ccc4cccnc4c2-3)cc1	0.9	78.0*	·	·	10.9	49.6*
COc1ccc(-c2cc(C(F)(F)F)nc(SCCC(=O)NCc3ccccc3)n2)cc1	0.8	-3.0	·	·	9.3	4.9
C=CCn1c(SCc2c(C)noc2C)nc2sc(C)c(C)c2c1=O	1.1	-13.0	·	·	-4.3	34.9*
CCCCCCC1CCC(C(=O)NC(CCSC)C(=O)NC(C(=O)OC)C(C)C)CC1 (stereo unspecified)	2.2*	-2.0	·	·	14.7	-4.8
O=C(Nc1cc(Cl)cc(Cl)c1)c1cccnc1	·	·	8.1	·	·	·
O=c1c(-c2nc3ccccc3s2)cccn1Cc1ccc(Cl)c(Cl)c1	1.1	-15.0	·	·	-9.7	35.9*
SMILES	PLAP activator	E coli WT exp	HePTP inhibitor	tolC growth inh	PostGolgi yeast	PostGolgi ctrl
O=C(Nc1ccccc1)Nc1cccc(Cl)c1Cl	·	·	-3.3	·	·	·
CCCCCCn1c(C)nc2c(c1=O)c1nc3ccccc3nc1n2/N=C/c1ccco1	2*	-8.0	·	·	-7.5	-1.1
O=C(OCn1ncc(Cl)c(Cl)c1=O)c1cccc(C(F)(F)F)c1	0.9	19.0	·	·	106.3*	41.6*
CCN(CC)c1ccc(NC(=O)c2cccnc2)cc1	1.1	8.0	-16.9	·	2.8	-5.3
CCOCCCn1c(-c2ccc(Cl)cc2)n[nH]c1=S	2.4*	-5.0	·	·	-10.3	-3.0
COC(=O)c1cc(CSc2nc3ccc(C)cc3[nH]2)oc1C	1.5	·	1.2	73.2*	·	·
